Screening data: PubChem, Broad Institute
AI-2 QS mod: modulates the Vibrio harveyi AI-2 quorum sensing system; Vibrio harveyi JMH597 AI-2 luminescence/OD600 ratio, 9 h; hits give low values; strain lacks LuxN and CqsS sensors; 0 = neutral-control median; activity change, % at 7.5 µM; 300,000 tested, 0.4% active; AID 2094; in the data active = activity change below about -75%, passing the limit was not always enough; inconclusive = no clear call, values can overlap the other calls;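 note: luminescence divided by OD600 gain over 9 h not by final OD600 alone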
ARNT-TACC3 inh: disrupts binding between human ARNT and TACC3. Q9Y6A5. 390,000 tested, 0.66% active. AlphaScreen His-ARNT PAS-B/GST-TACC3 binding, luminescence; TACC3 fragment carries E629A point mutation. inhibition, % at 9.99 µM;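 active = mean inhibition of replicates at least 50% and at least half of replicates each reaching 50%; inconclusive = half or more replicates reach 50% but mean below 50%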;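 note: 0% = complete ARNT plus TACC3 wells and 100% = ARNT alone without TACC3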
HIF act: HIF pathway transcriptional activation. U2OS HRE-luciferase reporter, luminescence; normalized: DMSO 0%, desferrioxamine 100%. 300,000 tested, 0.32% active. AID 1910. activation, % at 7.5 µM (by protocol);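 active = mean activation of at least 10% of the iron chelator positive control signal, with at least half of replicates also reaching 10%; inconclusive = mean and replicate majority disagree about reaching 10%; inactive = mean and most replicates under 10%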
T cruzi repl: blocks replication of Trypanosoma cruzi | T. cruzi beta-gal in NIH3T3, luminescence, 90 h | AID 1885 | inhibition, % (concentration not given with the values) | 300,000 tested, 1.4% active;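 active = mean inhibition across valid replicates above about 55%, limit read from the data; inconclusive = mean below that limit but half or more replicates reach it; inactive = mean below it, under half of replicates reach it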;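 note: signal also drops with host cell toxicity which is not excluded here; 0% = plate median of DMSO wells and 100% = zero luminescence signal; higher percent means less beta-gal luminescence so fewer parasites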
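Assay system: NIH/3T3 host cells with β-galactosidase reporter T. cruzi; input: 5,000 host fibroblasts per well; compound: single 50 nL compound addition per well in DMSO; timing: ≥90 h infection period, 3 h prior cell attachment; measured by: GalScreen β-gal luminescence, detergent lysis, 60 min; evaluation: percent inhibition of parasite-derived β-gal signal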
* marks the source's active call; other numbers are inactive results; ? = inconclusive; . = no result given. Compounds with a hit are over-represented: about 2% of the library has one in this group of screens.

SMILES	AI-2 QS mod	ARNT-TACC3 inh	HIF act	T cruzi repl
CC(=O)Nc1ccc(NC(=O)COc2ccc(S(=O)(=O)N3CCCC3)cc2)cc1	18	.	0	7
CCC/C(O)=C1\C(=O)CC(C)(C)CC1=NCc1ccccc1	20	4	77*	19
CNC[C@@H]1OCCCC[C@@H](C)Oc2ccc(NS(=O)(=O)c3ccccc3)cc2C(=O)N([C@@H](C)CO)C[C@H]1C	.	4	.	.
C[C@H](CO)N1C[C@H](C)[C@@H](CN(C)C(=O)Nc2ccc(F)cc2)Oc2ccc(NS(=O)(=O)c3ccc(Cl)cc3)cc2C1=O	.	5	.	.
O=C(CN1CCC(c2nc3ccccc3s2)CC1)NCc1ccccc1	7	-2	1	64*
CCn1ccnc1CN(C)Cc1cn(-c2cccc(C)c2)nc1-c1cccc(F)c1	22	14	0	55*
N#Cc1ccc(CSc2nnc3[nH]c(=O)cc(N)n23)cc1	25	-23	0	-16
O=C(/C=C/c1ccccc1)N1c2ccccc2Sc2ccc(C(F)(F)F)cc21	44	-7	0	38
C[C@@H]1CN([C@@H](C)CO)C(=O)c2cccc(NC(=O)c3ccncc3)c2O[C@@H]1CN(C)Cc1ccc(-c2ccccc2)cc1	.	-2	.	.
O=C1c2ccccc2C2=Nc3ccccc3SC(c3cccc(F)c3)C12 (centres undefined)	38	.	4	56*
CCCCCC/C=N/Nc1nnc(Cc2ccc(OC)c(OC)c2)c(=O)[nH]1	4	54*	0	16
O=C(Oc1ccc2c(=O)c(Oc3ccc4ccccc4c3)coc2c1)c1cncc(Br)c1	-83*	.	-1	-7
NC(=S)NN=Cc1nccc2ccccc12	.	77*	.	.
C/C(=N\NC(=O)c1cc(-c2ccccc2C)nc2ccccc12)c1cccnc1	4	1	0	18
Cc1nn(C)c(Cl)c1CN1CCCC(CCC(=O)NCc2ccccc2F)C1 (centres undefined)	33	-2	0	60*
O=C(N/N=C/c1ccc(O)c(O)c1O)/C(=C/c1ccc([N+](=O)[O-])cc1)NC(=O)c1ccccc1	43	64*	10*	34
CCOC(=O)COc1ccccc1/C=C\[N+](=O)[O-]	-90*	7	-6	9
C/C(=N\NC(=O)c1cc2ccccc2cc1O)c1ccc(C)o1	23	-4	0	-8
O=c1c2c(nc3c(-c4ccc(Cl)cc4)c[nH]n13)CCC2	99	46*	0	-128
CN(C)CC(C(=O)c1ccccc1)c1ccccc1 (centres undefined)	19	-3	1	58*
Cc1cc(OCCCn2ccnc2)cc(C)c1Cl	19	-4	-1	59*
CC(C)NC(=O)NCC[C@H]1CC[C@@H](NC(=O)Nc2ccccc2)[C@H](CO)O1	.	-4	.	.
CCc1ccc(C(=O)C[n+]2cccc3cc(OC)ccc32)cc1	9	-6	-1	43
CN1CCN(c2nc(-c3ccccn3)nc3ccccc23)CC1	9	67*	0	13
CCCN(C)C[C@H]1OCCCC[C@@H](C)Oc2ccc(NC(=O)CCCN(C)C)cc2C(=O)N([C@@H](C)CO)C[C@H]1C	.	-1	.	.
SMILES	AI-2 QS mod	ARNT-TACC3 inh	HIF act	T cruzi repl
Cc1ccc(NC(=O)/C=C/c2ccc([N+](=O)[O-])s2)cc1	37	5	1	31
C[C@@H]1CCCCO[C@@H](CN(C)CC2CCCCC2)[C@H](C)CN([C@@H](C)CO)C(=O)c2cc(NC(=O)CCCCCC(=O)Nc3ccccc3N)ccc2O1	.	8	.	.
CCCCC(CCC(=O)O)(C(=O)OCC)c1csc(Nc2ccc(C)cc2)n1 (centres undefined)	20	-2	0	-12
Cc1noc(C)c1NC(=O)N(C)C[C@H]1OCCCC[C@H](C)Oc2ccc(NC(=O)NC(C)C)cc2C(=O)N([C@@H](C)CO)C[C@H]1C	.	-3	.	.
CCCCCn1c2c(c(=N)c3ccccc31)CCC2	11	-1	1	59*
O=[N+]([O-])c1ccc(C=Nc2cccc3ccccc23)s1	30	6	0	61*
O=C(CSCC(=O)Nc1ccccc1)N/N=C/c1c(O)ccc2ccccc12	39	23	71*	14
NC(=S)N/N=C/c1ccccc1O	17	73*	0	7
Cc1cc(C(=O)N/N=C/c2ccc([N+](=O)[O-])s2)n[nH]1	-29	0	-1	57*
COC1=C(N)C(=O)c2nc(-c3nc(C(=O)O)c(C)c(-c4ccc(OC)c(OC)c4O)c3N)ccc2C1=O	.	65*	.	.
COc1ccc(NC(=O)N(C)C[C@H]2OCc3cn(nn3)CCCC(=O)N([C@H](C)CO)C[C@H]2C)cc1	.	-3	.	.
[O-][n+]1cccc2cccc(O)c21	.	53*	.	.
COC(=O)c1[nH]c2ccc(Br)cc2c1NC(=O)CN1CCCc2ccccc21	12	.	0	29
C[C@H]1CN([C@@H](C)CO)C(=O)c2cc(NC(=O)CCC(F)(F)F)ccc2O[C@H]1CN(C)Cc1ccc(Oc2ccccc2)cc1	.	1	.	.
CCCCCCCNC(=O)C1(CC2CC(c3cccc(Br)c3)=NO2)CCN(C(=O)c2ccccc2)CC1 (centres undefined)	16	2	-1	61*
O=C(N/N=C/c1ccc([N+](=O)[O-])s1)c1cccc(Br)c1	-48	6	-2	93*
O=C(O)c1ccc(N/N=C/C2=Cc3ccccc3OC2)cc1	-91*	8	3	-9
OC(CN1CCN(Cc2ccccc2)CC1)c1ccc(Br)cc1 (centres undefined)	11	-1	-1	57*
COc1cc(-c2cc(C(=O)Nc3ccc(S(=O)(=O)NCc4ccco4)cc3)c3ccccc3n2)cc(OC)c1OC	-9	6	-1	56*
COc1ccc(OC)c(NC(=O)CCc2nnc3ccc(NCc4ccco4)nn23)c1	22	2	17*	8
C[C@@H]1CN([C@H](C)CO)C(=O)c2cc(-c3ccccc3F)cnc2O[C@@H]1CN(C)C(=O)CN(C)C	.	-8	.	.
Cc1cc(C)c(OCCCNCc2ccccc2)c(Br)c1	20	6	1	20
COc1ccc([C@H]2/C=C\CN(S(=O)(=O)c3ccc4ccccc4c3)[C@@H](C)C(=O)N2Cc2ccc(F)cc2)cc1	4	11	0	59*
CC(C)C#Cc1cnc2c(c1)C(=O)N([C@H](C)CO)C[C@@H](C)[C@@H](CN(C)S(=O)(=O)c1cn(C)cn1)O2	.	-9	.	.
Cc1ccc(NC(=S)N(CCCN2CCOCC2)Cc2cccnc2)cc1C	19	2	1	68*
FC(F)(F)c1cnc(N2CCN(C(=S)NCc3ccccc3)CC2)c(Cl)c1	12	0	45*	-4
C(=N\Nc1nc2ccccc2[nH]1)/c1cccc2nccnc12	-4	11	47*	13
O=C(C[C@H]1CC[C@H]2[C@@H](COC[C@H](O)CN2S(=O)(=O)c2ccc(F)cc2)O1)NCc1ccc(Cl)c(Cl)c1	.	-6	.	.
CC(C)NC(=O)Nc1ccc2c(c1)C(=O)N(C)[C@@H]1CC[C@H](CC(=O)Nc3ccccc3)O[C@@H]1CO2	.	1	.	.
CCS(=O)(=O)c1ncc(Cl)c(C(=O)Nc2ccccc2OC)n1	22	-5	-10	-19
